From ChEMBL document CHEMBL4219101, “Discovery of 18β-glycyrrhetinic acid conjugated aminobenzothiazole derivatives as Hsp90-Cdc37 interaction disruptors that inhibit cell migration and reverse drug resistance” (Bioorg Med Chem, 2018)
Calls of active or inactive are those of the source. No cut-off for these calls is given here.

Legend:
HepG2 = assay: Antiproliferative activity against human HepG2 cells after 48 hrs by MTT assay; assay type: functional, cell-based; conditions: HepG2, 48 h
Procedure, shortened: (§1)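 Cells in log phase seeded at about 1.0 × 10^5 cells/mL in 96-well plates, left 12 h at 37 °C, 5% CO2. Compounds dissolved in DMSO, added at 2.5, 5, 10, 20 and 50 µM, 48 h exposure. Absorbance read at 570/630 nm dual wavelength. Survival expressed relative to negative control. IC50 by Bliss method (n = 5), tests done in triplicate.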

A549 [1] = assay: Induction of apoptosis in human A549 cells assessed as upregulation of cleaved caspase-3 protein expression after 24 hrs by Western blot analysis; assay type: functional, cell-based
Procedure, shortened: (§2)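 A549 cells exposed to 5 and 10 µM for 24 h. Lysates cleared at 20000g, protein quantified by BCA and equal amounts run on 12% SDS-PAGE, then transferred to PVDF. Blocked in 5% skim milk in TBST. Probed overnight at 4 °C with antibodies to Bcl-2, Bax, caspase-9, caspase-3 and β-actin (loading reference). Chemiluminescent detection. Three independent experiments.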

A549 [2] = assay: Induction of apoptosis in human A549 cells assessed as late apoptotic cells at 10 uM after 24 hrs by Annexin-V FITC/propidium iodide staining based flow cytometry (reference value: 0.030%)
A549 [3] = assay: Induction of apoptosis in human A549 cells assessed as increase in intracellular ROS levels after 24 hrs by FITC-DCF-DA-fluorescence based flow cytometry; assay type: functional, cell-based
Procedure, shortened: (§3)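 A549 cells exposed to 5 and 10 µM for 24 h, untreated cells as control. Collected, washed with ice-cold PBS and loaded with DCFH-DA in cell-free medium for 20 min at 37 °C in the dark, then washed. Fluorescence measured by flow cytometry at 485 nm excitation and 538 nm emission. Mean ± S.D. of three independent experiments.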

A549 [4] = assay: Induction of apoptosis in human A549 cells assessed as upregulation of Bax protein expression after 24 hrs by Western blot analysis; assay type: functional, cell-based; procedure, shortened: as §2
A549 [5] = assay: Cell cycle arrest in human A549 cells assessed as accumulation at G1 phase at 10 uM after 48 hrs by propidium iodide staining-based flow cytometry (reference value: 70.16%); assay type: functional
A549 [6] = assay: Induction of apoptosis in human A549 cells assessed as intracellular ROS levels at 5 uM after 24 hrs by FITC-DCF-DA-fluorescence based flow cytometry (reference value: 0.832%); assay type: functional; procedure, shortened: as §3
A549 [7] = assay: Inhibition of HSP90/Cdc37 interaction in human A549 cells assessed as suppression cellular migration at 5 to 10 uM after 24 hrs by wound healing assay; assay type: cell-based
Procedure, shortened: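 Scratch wounds made in A549 monolayers, cells then exposed to 5 µM and 10 µM. Wound closure imaged by microscopy at 0 h and 24 h, magnification 200×.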

A549 [8] = assay: Induction of apoptosis in human A549 cells assessed as early apoptotic cells at 10 uM after 24 hrs by Annexin-V FITC/propidium iodide staining based flow cytometry (reference value: 0.080%)
[9] = target: T1, Heat shock protein HSP90 (Homo sapiens) (UniProt P07900+P08238); assay: Inhibition of HSP90 in human A549 cells assessed as downregulation of CDK4 expression after 24 hrs by Western blot analysis; assay type: cell-based
Procedure, shortened: (§4)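 A549 cells exposed for 24 h, with geldanamycin as comparator. Whole-cell lysates separated by SDS-PAGE and immunoblotted for the named proteins. β-actin used as reference.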

[10] = target: Heat shock protein HSP 90-beta/Hsp90 co-chaperone Cdc37 (Homo sapiens) (UniProt P08238+Q16543); assay: Inhibition of HSP90beta/Cdc37 interaction in human A549 cells assessed as upregulation of HSP90beta expression at 5 to 10 uM after 24 hrs by Western blot analysis; assay type: cell-based; procedure, shortened: as §4
[11] = target: T1, Heat shock protein HSP90 (Homo sapiens); assay: Inhibition of HSP90 in human A549 cells assessed as induction of HSP70 expression after 24 hrs by Western blot analysis; assay type: cell-based; procedure, shortened: as §4
[12] = Antiproliferative activity against human NCI-460 cells after 48 hrs by MTT assay; assay type: functional, cell-based; conditions: NCI-460, 48 h; procedure, shortened: as §1
A549 [13] = assay: Induction of apoptosis in human A549 cells assessed as viable cells at 5 uM after 24 hrs by Annexin-V FITC/propidium iodide staining based flow cytometry (reference value: 97.6%); conditions: A549, 24 h
[14] = target: T1, Heat shock protein HSP90 (Homo sapiens); assay: Inhibition of HSP90 in human A549 cells assessed as downregulation of phosphorylated akt expression after 24 hrs by Western blot analysis; assay type: cell-based; procedure, shortened: as §4
A549 [15] = assay: Antiproliferative activity against human A549 cells after 48 hrs by MTT assay; assay type: functional, cell-based; conditions: A549, 48 h; procedure, shortened: as §1
[16] = target: T1, Heat shock protein HSP90 (Homo sapiens); assay: Inhibition of HSP90 in human A549 cells assessed as induction of HSP27 expression after 24 hrs by Western blot analysis; assay type: cell-based; procedure, shortened: as §4
A549 [17] = assay: Induction of apoptosis in human A549 cells assessed as intracellular ROS levels at 10 uM after 24 hrs by FITC-DCF-DA-fluorescence based flow cytometry (reference value: 0.832%); assay type: functional; procedure, shortened: as §3
A549 [18] = assay: Cell cycle arrest in human A549 cells assessed as accumulation at G1 phase at 5 uM after 48 hrs by propidium iodide staining-based flow cytometry (reference value: 70.16%); assay type: functional
A549 [19] = assay: Cell cycle arrest in human A549 cells assessed as accumulation at S phase at 10 uM after 48 hrs by propidium iodide staining-based flow cytometry (reference value: 19.62%); assay type: functional
MCF7 = assay: Antiproliferative activity against human MCF7 cells after 48 hrs by MTT assay; assay type: functional, cell-based; conditions: MCF7, 48 h; procedure, shortened: as §1
A549 [20] = assay: Induction of apoptosis in human A549 cells assessed as late apoptotic cells at 5 uM after 24 hrs by Annexin-V FITC/propidium iodide staining based flow cytometry (reference value: 0.030%)
HCT-116 = assay: Antiproliferative activity against human HCT116 cells after 48 hrs by MTT assay; assay type: functional, cell-based; conditions: HCT-116, 48 h; procedure, shortened: as §1
A549 [21] = assay: Cell cycle arrest in human A549 cells assessed as accumulation at G2 phase at 10 uM after 48 hrs by propidium iodide staining-based flow cytometry (reference value: 10.22%); assay type: functional
A549 [22] = assay: Induction of apoptosis in human A549 cells assessed as increase in number of nuclei containing condensed chromatin at 5 to 10 uM after 24 hrs by Hoechest 33258-staining based fluorescence microscopy; assay type: functional, cell-based
Procedure, shortened: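 5.0 × 10^5 A549 cells per well exposed to 5 and 10 µM for 24 h, untreated cells as control. Fixed in 4% paraformaldehyde for 30 min, washed with ice-cold PBS and stained with Hoechst 33258 for 20 min in the dark. Condensed nuclei imaged by fluorescence microscopy at 350 nm excitation and 460 nm emission, 200× magnification.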

A549 [23] = assay: Induction of apoptosis in human A549 cells assessed as necrotic cells at 10 uM after 24 hrs by Annexin-V FITC/propidium iodide staining based flow cytometry (reference value: 2.32%)

IC50 (HepG2): 10.6 µM
inhibition [9]: Dose-dependent effect
inhibition [10]: Active
inhibition [11]: Dose-dependent effect
inhibition [14]: Dose-dependent effect
IC50 (A549 [15]): 4.04 µM
inhibition [16]: Dose-dependent effect
IC50 (MCF7): 6.37 µM
IC50 (HCT-116): 7.97 µM
SMILES: CCOC(=O)[C@@]1(C)CC[C@]2(C)CC[C@]3(C)C(=CC(=O)[C@@H]4[C@@]5(C)CC[C@H](OC(=O)CCC(=O)Nc6nc7ccc(F)cc7s6)C(C)(C)[C@@H]5CC[C@]43C)[C@@H]2C1
Activity (A549 [1]): Dose-dependent effect
Activity (A549 [2]): 6.07%
Activity (A549 [3]): Dose-dependent effect
Activity (A549 [4]): Dose-dependent effect
Activity (A549 [5]): 47.14%
Activity (A549 [6]): 13.6%
inhibition (A549 [7]): Active
Activity (A549 [8]): 14%
IC50 [12]: 7.41 µM
viability at 5 µM (A549 [13]): 85.5%
Activity (A549 [17]): 67.5%
Activity (A549 [18]): 52.92%
Activity (A549 [19]): 40.35%
Activity (A549 [20]): 3.84%
Activity (A549 [21]): 12.51%
Activity (A549 [22]): Dose-dependent effect
Activity (A549 [23]): 1.15%
